High-throughput results: PubChem BioAssay, several laboratories
Hits are enriched below; roughly 1.4% of the tested compounds scored in any of these assays.
PG9 binder: small molecules binding HIV-1 gp120 antibody PG9. TR-FRET gp120-PG9 antibody binding. inhibition, % at 6.7 µM. actives 0.43% (n = 360,000). AID 624416; in the data active = inhibition above about 8.5%
NR1D1 modulator: modulators of human Rev-erb alpha DNA binding; actives 0.79% (n = 370,000); P20393; activity, % at 10 µM; Rev-erbα–FITC-DNA binding, fluorescence polarization, 90 min;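 active = activity above about 14%, limit read from the data; passing the limit was not always enough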;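 note: 0% = DMSO wells with 35 nM protein and 100% = DMSO wells with 750 nM protein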
Target sequence (P20393 whole entry, looked up): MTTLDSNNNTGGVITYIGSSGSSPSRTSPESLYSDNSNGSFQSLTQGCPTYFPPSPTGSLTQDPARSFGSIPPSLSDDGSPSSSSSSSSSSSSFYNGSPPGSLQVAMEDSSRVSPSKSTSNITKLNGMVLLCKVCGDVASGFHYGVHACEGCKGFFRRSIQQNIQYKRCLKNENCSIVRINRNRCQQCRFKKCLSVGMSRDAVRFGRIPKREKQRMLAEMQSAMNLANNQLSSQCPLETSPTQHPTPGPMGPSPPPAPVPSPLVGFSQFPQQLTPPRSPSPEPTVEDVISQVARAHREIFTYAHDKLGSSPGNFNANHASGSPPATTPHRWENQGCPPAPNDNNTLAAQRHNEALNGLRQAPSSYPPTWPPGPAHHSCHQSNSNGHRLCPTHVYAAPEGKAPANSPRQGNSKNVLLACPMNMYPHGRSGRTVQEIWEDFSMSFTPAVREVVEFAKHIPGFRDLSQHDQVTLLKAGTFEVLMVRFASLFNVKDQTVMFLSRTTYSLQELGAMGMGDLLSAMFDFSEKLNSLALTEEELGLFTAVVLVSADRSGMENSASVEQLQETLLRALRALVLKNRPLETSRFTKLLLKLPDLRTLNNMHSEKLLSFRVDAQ
NR2E3 ag-1: agonists of human nuclear receptor NR2E3; GST-NR2E3/biotin-RetCOR TR-FRET, 1536-well; inhibition of corepressor binding, % at 4.78 µM; actives 0.12% (n = 320,000); AID 2300;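 active = percent inhibition above the cutoff of mean plus 3 SD of all tested compounds, set per screening campaign, cut at about 20% in these data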;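 note: 0% = DMSO wells and 100% = biotin wells as full block of FRET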
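Test system – NR2E3–RetCOR corepressor complex · Quantity – NR2E3 fusion 1.35 nM · Buffer or medium – Tris pH 7.5 · Incubation – Compound–protein incubation for 5 h at 4 °C · Technique – TR-FRET, Eu(K)-anti-GST donor, streptavidin-D2 acceptor, ex 340, em 617/671 nm · Evaluation – percent inhibition of 671/617 nm emission ratio versus biotin and DMSO controls · Plate – 1536-well format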
NR2E3 ag-2: human photoreceptor-specific nuclear receptor agonism; actives 0.35% (n = 360,000); Q9Y5X4; CHO-S Gal4-NCOR/VP16-NR2E3 two-hybrid, luciferase; inhibition of corepressor binding, % at 3.98 µM;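 active = inhibition above the mean of all tested compounds plus 3 SD, cut at about 70% in these data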;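 note: 0% = DMSO with NR2E3 transfected cells and 100% = cells lacking NR2E3 construct; higher means lower luciferase signal from less NR2E3 corepressor binding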
NR1D1 mod conf: Rev-erb alpha (human) modulation, hit confirmation | activation, % at 25 µM | Rev-erb alpha FITC-DNA binding, fluorescence polarization, 90 min | actives 61% (n = 3,000) | shares compounds with NR1D1 modulator | AID 1259319;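 active = activation at or above a set limit, or at least 3 SD above the negative control mean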;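 note: 0% = 35 nM protein with DMSO and 100% = 750 nM protein high control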
RORg DNA counter: counter-screen for Rev-erb alpha modulators: RORgamma DNA binding; shares compounds with NR1D1 modulator; purified RORgamma protein-FITC-DNA binding, fluorescence polarization; IC50, µM; actives 8% (n = 910);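 active = Compounds whose fitted half-maximal concentration for disrupting protein-DNA binding is below 10 micromolar; the record names Rev-erb in its text, so the target is in doubt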
Active calls of the source: *; i = inactive; . = no result given.

SMILES | PG9 binder | NR1D1 modulator | NR2E3 ag-1 | NR2E3 ag-2 | NR1D1 mod conf | others
O=C(Nc1ccnn1C1CCN(Cc2ccn[nH]2)CC1)c1ccccc1 | -1.0 | 15.6* | 0.7 | 20.0 | -5.0
CO[C@H]1C[C@H](O[C@H]2[C@H](C)[C@@H](O[C@@H]3O[C@H](C)C[C@H](N(C)C)[C@H]3O)[C@@H](C)C[C@]3(CO3)C(=O)[C@H](C)[C@@H](O)[C@@H](C)[C@@H](C)OC(=O)[C@@H]2C)O[C@@H](C)[C@@H]1O | . | 2.5 | . | . | .
CC(C)(C=O)Cc1cc(C(C)(C)C)c(O)c(C(C)(C)C)c1 | -1.3 | 21.5* | 5.1 | 3.6 | 18.8*
N#Cc1c(N2CCSCC2)nsc1-c1ccccc1Cl | 4.4 | 22.7* | . | -47.0 | 27.7*
Cc1cc(N/N=C/c2cccc(Cl)c2)nc(-n2nc(C)cc2C)n1 | -2.4 | 0.2 | 1.1 | -24.8 | .
CCCC[C@@H](CCCc1ccc(F)cc1)CCC(=O)N(c1ccccc1)c1ccccc1 | . | 1.8 | . | . | .
O=c1c2cc3cc(Cl)ccc3nc2ncn1Cc1ccc(Oc2ccccc2)cc1 | . | 6.3 | . | . | .
CC(=O)N1c2ccccc2S(=O)(=O)c2c1ccc1ccccc21 | 1.1 | 22.5* | . | -9.9 | -1.7
CCC[C@H]1[C@@H](OC(=O)NC2CCC2)CC[C@@]23CCCN2C(=O)CCC[C@@H]13 | . | -1.8 | . | . | .
CCSC1=C(C#N)C2(CCCCC2)C2=C(CC(C)(C)CC2=O)N1 | -0.4 | 22.3* | 3.0 | -34.0 | 2.3
CC(=O)N1CCc2cc(N=NC3=C(O)CC(C)(C)CC3=O)ccc21 | -3.0 | 20.0* | -1.0 | -7.8 | 20.2*
CC1CCN(c2ccc3c(c2)S(=O)(=O)c2cccc(C(=O)NC[C@@H]4CCCO4)c2C3=O)CC1 | -1.8 | 17.9* | . | -12.6 | 5.5
O=C(NCc1ccc(F)cc1)c1cc(-c2ccccn2)nc2ccc(S(=O)(=O)N3CCOCC3)cc12 | 0.5 | 18.3* | . | -28.9 | 19.4*
CC/C(=C(/CC)c1ccc(OP(=O)(O)O)cc1)c1ccc(OP(=O)(O)O)cc1 | . | 0.7 | . | . | .
Cc1cc(NS(=O)(=O)c2ccc(NC(=O)CSc3nc4sc(C)c(C)c4c(=O)n3Cc3ccco3)cc2)nc(C)n1 | . | -3.1 | . | . | .
Cc1onc(C(=O)N2CCN(C(c3ccc(F)cc3)c3ccc(F)cc3)CC2)c1[N+](=O)[O-] | . | 4.6 | . | . | .
Cn1nnnc1-c1cc(Br)ccc1NC(=O)c1ccccc1 | -1.7 | 72.4* | -3.3 | -23.2 | 46.1* | RORg DNA counter=>40
CCCCc1nc2sc3c(SCCN(C)C)ncnc3c2c2c1CCC2 | -0.3 | 30.8* | 0.9 | 2.4 | 46.7* | RORg DNA counter=>40
O=C(N1CCC(C(O)(c2ccccc2)c2ccccc2)CC1)n1ncc(C(O)(c2ccccc2)c2ccccc2)n1 | . | 10.0 | . | . | .
CCOC(=O)c1c(NC(=O)COC(=O)c2ccc(O)cc2)sc(C(=O)NC)c1C | -0.5 | 38.1* | -1.3 | -13.9 | 29.3*
COc1ccc(-c2oc(=O)c3cc(OC)c(OC)cc3c2C#CCCCO)cc1 | -0.7 | 12.9 | . | 14.2 | .
CN1C2=N[C@H](c3ccccc3Br)CC(=O)N2/C(=C\c2ccccc2)[C@@H]1c1ccccc1 | . | -2.1 | . | . | .
CC(C)NC(=O)/C(C#N)=C\c1ccc(N(C)C)o1 | -30.1 | 15.0* | -13.4 | -22.2 | 12.0
Cc1ccc(C)c(-n2c(-c3ccc(Br)cc3)csc2=NC(=O)c2ccccc2F)c1 | 4.4 | 38.0* | -1.2 | -6.9 | 48.6* | RORg DNA counter=>40
CCOC(=O)C(=CNc1nc2ccc(C(=O)OCC)cc2s1)C(=O)OCC | 1.3 | 34.5* | 5.1 | -9.6 | 19.4*
SMILES | PG9 binder | NR1D1 modulator | NR2E3 ag-1 | NR2E3 ag-2 | NR1D1 mod conf | others
O=C1/C(=C\c2cccc([N+](=O)[O-])c2O)SC(=S)N1Cc1ccccc1 | 0.1 | -16.2 | 4.1 | -21.0 | .
COC(=O)CSc1nnc(-c2ccccc2OC)o1 | -1.4 | -3.4 | 2.9 | -5.1 | .
O=C(CCc1c[nH]c2ccccc12)NCCc1ccc2c(c1)OCCO2 | -0.3 | 28.3* | 3.0 | -13.8 | 32.1* | RORg DNA counter=i
CC1CCc2sc(C(=O)Nc3nnc(SCc4ccc(F)cc4)s3)cc2C1 (stereo unspecified) | 8.4 | 29.6* | 2.3 | -42.0 | 17.0
CCOC(=O)c1cccc(NC(=O)CN(C)S(=O)(=O)c2cc3ccccc3s2)c1 | . | -5.1 | . | . | .
CC1CN(c2ncnc3c2oc2ccccc23)CC(C)O1 (stereo unspecified) | 1.2 | -0.6 | 2.4 | -43.1 | .
CC(=O)N1c2ccccc2C(=O)NCC1C(=O)NC(C)(C)C (stereo unspecified) | . | 0.5 | . | . | .
O=C(CSc1nc2ccccc2nc1N1CCCCC1)N1CCN(C(c2ccccc2)c2ccc(Cl)cc2)CC1 (stereo unspecified) | . | 18.9* | . | . | 21.0*
COc1ccc(CN(Cc2cc3cc(OC)c(OC)cc3[nH]c2=O)C(=O)NC2CCCCC2)cc1 | -0.7 | 50.5* | -0.7 | -0.9 | 77.8* | RORg DNA counter=>40
COc1ccc(CNC(=O)C(=O)NCC2OCCN2S(=O)(=O)c2ccc(F)cc2)cc1 (stereo unspecified) | -2.8 | -4.8 | 0.0 | 18.5 | .
Cc1nc2ncccn2c1-c1csc(Nc2cccc(C(=O)O)c2)n1 | -9.0 | 0.6 | -3.5 | -18.5 | .
O=C1/C(=C/c2ccc(O)c([N+](=O)[O-])c2)SC(=S)N1Cc1ccccc1 | -2.7 | 29.9* | 0.8 | 1.0 | 10.8
CC(C)Nc1nc(-c2ccncc2)nc(-c2ccc(Cl)cc2)c1C#N | -3.3 | 20.4* | 1.9 | 0.4 | 9.0
O=C(CSc1nc2ccsc2c(=O)n1Cc1ccccc1)NCc1ccco1 | 15.7* | 17.5* | 0.1 | -15.2 | 5.2
COC(=O)[C@H](CC(C)C)N(Cc1cn(CC2CCCCC2)nn1)S(=O)(=O)c1ccc(F)cc1Br | . | -1.7 | . | . | .
CC(C)OC(=O)c1ccc(NC(=O)c2cccc(-n3cnnn3)c2)cc1 | -1.2 | 0.0 | 3.2 | 3.6 | .
Cc1ccc2nc(SCC(=O)N3c4ccccc4CC3C)c(C)cc2c1 (stereo unspecified) | 0.0 | 27.5* | 2.2 | -18.9 | 8.0
O=C(COc1ccc([N+](=O)[O-])cc1)Nc1cccc2nsnc12 | -3.1 | 24.1* | 3.9 | -15.3 | 21.7*
CC1Cc2ccccc2N1C(=O)CSc1ncccn1 (stereo unspecified) | 0.6 | -2.7 | 3.6 | -4.0 | .
CCN(CC)c1ccc2cc(NC(=O)CCC(=O)O)c(=O)oc2c1 | -5.0 | 0.7 | -1.2 | 41.4 | .
O=C(Nc1ccc(Oc2ncnc3cc(Cl)ccc23)nc1)c1cccs1 | 0.5 | 55.1* | 0.6 | -8.0 | 27.4*
Cc1nn(-c2ccccc2)c2sc(C(=O)N3CCC4(CC3)OCCO4)cc12 | . | -1.0 | . | . | .
COc1ccccc1C(=O)COC(=O)Cn1[nH]c(=O)c2ccccc2c1=O | -0.2 | 21.9* | 4.7 | -18.5 | 9.1
COc1ccc(OC)c(C(=O)COC(=O)c2[nH]c(C)c(C(C)=O)c2C)c1 | 7.6 | 15.9* | . | 5.2 | 10.1
COc1ccccc1N(C(=O)c1snc(C(N)=O)c1N)C(C(=O)NC1CCCC1)c1ccc(N(C)C)cc1 (stereo unspecified) | -1.7 | 36.2* | 0.3 | -29.5 | 10.4
